According to ChEMBL document CHEMBL4270516, “Screening serine/threonine and tyrosine kinase inhibitors for histidine kinase inhibition” (Bioorg Med Chem, 2018):
Calls of active or inactive are those of the source. The calls are words filed in the database; no cut-off is given here.

How the values were obtained:
[1] = Inhibition of ADP-BODIPY binding to Thermotoga maritima HK853 by fluorescence polarization assay
[2] = Inhibition of ADP-BODIPY binding to Thermotoga maritima HK853 in presence of Triton X-100 by fluorescence polarization assay
Thermotoga maritima [3] = experiment: Inhibition of ADP-BODIPY binding to Thermotoga maritima HK853 at 100 uM by fluorescence polarization assay
[4] = Inhibition of Thermotoga maritima HK853 autophosphorylation using compound at non-aggregating concentration after 30 mins in presence of [gamma-33P]-ATP by phosphorescence-based assay
In short: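 Coupled competition-aggregation assay with HK853 (T. maritima) and VicK (S. pneumoniae); enzymatic autophosphorylation followed with [γ-33P]ATP.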

Thermotoga maritima [5] = experiment: Induction of Thermotoga maritima HK853 aggregation up to 500 uM in presence of glutaraldehyde by PAGE analysis
[6] = tested on: Sensor histidine kinase VicK/WalK (Streptococcus pneumoniae); experiment: Induction of Streptococcus pneumoniae VicK aggregation up to 500 uM in presence of glutaraldehyde by PAGE analysis
Staphylococcus aureus [7] = experiment: Antibiofilm activity against methicillin-sensitive Staphylococcus aureus MSSA 447 at 112.5 to 500 uM after 18 hrs by crystal violet staining-based assay; assay type: functional, organism-based
In short: (§1)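 Biofilm formation by S. aureus and P. aeruginosa quantified by crystal violet staining, compared against DMSO-treated bacteria.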

Staphylococcus aureus [8] = experiment: Bactericidal activity against methicillin-sensitive Staphylococcus aureus MSSA 447 at 400 uM after 18 hrs by resazurin-dye based fluorescence assay; assay type: functional, organism-based
In short: (§2)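 Viability of methicillin-sensitive S. aureus and P. aeruginosa after treatment, judged by optical density and resazurin indicator dye relative to a DMSO control.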

Pseudomonas aeruginosa [9] = experiment: Antibiofilm activity against methicillin-sensitive Pseudomonas aeruginosa PAO1 at 112.5 to 500 uM after 18 hrs by crystal violet staining-based assay; assay type: functional, organism-based; in short: as §1
Pseudomonas aeruginosa [10] = experiment: Bactericidal activity against methicillin-sensitive Pseudomonas aeruginosa PAO1 at 400 uM after 18 hrs by resazurin-dye based fluorescence assay; assay type: functional, organism-based; in short: as §2
[11] = Inhibition of ADP-BODIPY binding to Thermotoga maritima HK853 after day 1 by fluorescence polarization assay
[12] = Inhibition of ADP-BODIPY binding to Thermotoga maritima HK853 after day 2 by fluorescence polarization assay

Row | IC50 [1] | IC50 [2] | inhibition (Thermotoga maritima [3]) | IC50 [4] | Activity (Thermotoga maritima [5]) | Activity [6] | SMILES | other results
1 | 21.6 µM | 27.1 µM | 90.1% | 124 µM | – | – | CONC1=NC(=O)/C(=C/c2ccc3ncccc3c2)S1 | –
2 | 21.9 µM | 24.4 µM | 79.2% | – | Active | Active | Cn1cc(C2=C(c3cccc(NCC(O)CO)c3)C(=O)NC2=O)c2cc(Cl)ccc21 (stereo unspecified) | –
3 | 12 µM | 12 µM | 65.5% | 282 µM | Active | Active | O=C1N=C(N[C@H](CO)c2ccccc2)S/C1=C\c1ccc2ncccc2c1 | –
4 | 38.3 µM | 42.2 µM | 73.7% | 99 µM | – | – | Cc1cc(C)c2c(n1)sc1c(N)ncnc12 | –
5 | 96 µM | > 300 µM | 81.2% | – | Active | Active | O=C1C(c2c[nH]c3ccccc23)=C(c2c[nH]c3ccccc23)C(=O)N1O | –
6 | 23.7 µM | 22.5 µM | 79.9% | 101 µM | – | – | Fc1ccc(-c2c(-c3ccncc3)[nH]c3nccnc23)cc1 | Activity (Staphylococcus aureus [7]): inactive; Activity (Staphylococcus aureus [8]): inactive; Activity (Pseudomonas aeruginosa [9]): inactive; Activity (Pseudomonas aeruginosa [10]): inactive; IC50 [11]: 2.7 µM; IC50 [12]: 6.26 µM
7 | – | – | – | 13.7 µM | – | – | Nc1ncnc2c1ncn2[C@@H]1O[C@H](COP(=O)(O)OP(=O)(O)O)[C@@H](O)[C@H]1O [ADENOSINE DIPHOSPHATE] | –
8 | – | – | 15% | – | – | – | Cn1c(-c2ccncc2)c(-c2ccc(F)cc2)c2ncccc21 | –
9 | 19.1 µM | 15.2 µM | 74.7% | 106 µM | Active | Active | CNc1ncc2cc(Oc3ccc(F)cc3F)c(=O)n(C)c2n1 | –
10 | – | – | 4.8% | – | – | – | Fc1ccc(-c2c(-c3ccncc3)n(CCN3CCOCC3)c3cccnc23)cc1 | –
11 | 26.2 µM | 160 µM | 98.1% | – | Active | Active | O=[N+]([O-])c1ccc2c(c1)C(c1ccccc1Cl)=Nc1c[nH]nc1N2 | –
12 | 12 µM | 13 µM | 66.3% | – | Active | Active | COc1cc[nH]c1/C=C1\C(=O)Nc2ccc([N+](=O)[O-])c(C3CC[C@@H](O)C3)c21 (stereo partly specified) | –
13 | – | – | 6.5% | – | – | – | Fc1ccc(-c2c(-c3ccncc3)[nH]c3cccnc23)cc1 | –
14 | – | – | 5.8% | – | – | – | OCCn1c(-c2ccncc2)c(-c2ccc(F)cc2)c2ncccc21 | –

Row | SMILES | IC50 [1] | IC50 [2] | inhibition (Thermotoga maritima [3]) | IC50 [4] | Activity (Thermotoga maritima [5]) | Activity [6] | other results
15 | Nc1ncnc2c1ncn2[C@@H]1O[C@H](COP(=O)(O)OP(=O)(O)NP(=O)(O)O)[C@@H](O)[C@H]1O | – | – | – | 48.2 µM | – | – | –
